Active and inactive are the calls of the source. The calls are words filed in the database; no cut-off is given here.
What was measured:
[1] = test system: HL-60; assay: Induction of apoptosis in human HL60 cells assessed as caspase 3/7 activation at 100 uM relative to control; type: functional
Outline: (§1)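 Apoptosis read in HL60 human leukemia cells as caspase 3/7 activity, using DEVD-AMC as substrate. Reported as the optimal compound concentration with fold activation.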

[2] = test system: KB; assay: Cytotoxicity against human KB cells at 1 uM after 72 hrs by MTS assay; type: functional
[3] = test system: HL-60; assay: Induction of apoptosis in human HL60 cells assessed as caspase 3/7 activation at 1 uM relative to control; type: functional; outline: as §1
[4] = Inhibition of tubulin assembly
Outline: (§2)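 Tubulin assembly inhibition run by the Zavala and Guenard method. Reported as percent inhibition at 6.6 x 10^-5 M, or as IC50 for selected compounds.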

[5] = test system: HL-60; assay: Induction of apoptosis in human HL60 cells assessed as caspase 3/7 activation at 0.1 uM relative to control; type: functional; outline: as §1
[6] = test system: KB; assay: Cytotoxicity against human KB cells after 72 hrs by MTS assay; type: functional, cell-based
[7] = Ratio of IC50 for drug to deoxypodophyllotoxin for tubulin assembly
Outline: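 Inhibition of tubulin assembly was run by the Zavala and Guénard method. Compounds were screened at 6.6 × 10^-5 M, and an IC50 was determined only for the most antiproliferative ones. The value is that IC50 divided by the IC50 of deoxypodophyllotoxin, the reference.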

[8] = test system: HL-60; assay: Induction of apoptosis in human HL60 cells assessed as caspase 3/7 activation at 10 uM relative to control; type: functional; outline: as §1
[9] = Inhibition of tubulin assembly at 66 uM; outline: as §2

SMILES | fold change (FC) [1] | inhibition at 1 µM [2] [%] | fold change (FC) [3] | IC50 [6] [µM] | further results
COc1ccc(-c2cc(=O)c3c(O)c(OC)c(OC)c(OC)c3o2)cc1 [GARDENIN B] | 3.8 | 28 |  |  | 
COc1ccc(-c2oc3c(OC)c(OC)c(OC)c(O)c3c(=O)c2Br)cc1N |  | 55 | 3.6 |  | 
COc1ccc(-c2cc(=O)c3c(OC)c(OC)c(OC)c(OC)c3o2)cc1[N+](=O)[O-] |  | 3 |  |  | 
COc1ccc(-c2oc3c(OC)c(OC)c(OC)c(O)c3c(=O)c2OC)cc1O |  | 92 |  | 0.02 | IC50 [4]: 10 µM; fold change (FC) [5]: 5.7; Ratio IC50 [7]: 3
COc1ccc(-c2cc(=O)c3c(O)c(OC)c(OC)c(OC)c3o2)cc1O |  |  | 3.8 | 0.08 | IC50 [4]: 86 µM; Ratio IC50 [7]: 27; fold change (FC) [8]: 5.2
COc1ccc(-c2cc(=O)c3c(O)c(OC)c(OC)c(OC)c3o2)cc1N |  | 83 | 6 | 0.16 | inhibition [9]: 27%
COc1ccc(-c2cc(=O)c3c(OC)c(OC)c(OC)c(OC)c3o2)cc1 [TANGERETIN] | inactive | 12 |  |  | 
COc1ccc(-c2cc(=O)c3c(OC)c(OC)c(OC)c(OC)c3o2)cc1N | inactive | 6 |  |  | 
COc1ccc(-c2cc(=O)c3c(O)cc(O)cc3o2)cc1N | 4 | 7 |  |  | 
COc1ccc(-c2cc(=O)c3c(O)c(OC)c(OC)c(OC)c3o2)cc1[N+](=O)[O-] |  | 2 |  |  | 
COc1ccc(-c2oc3c(OC)c(OC)c(OC)c(O)c3c(=O)c2Br)cc1[N+](=O)[O-] |  | 23 |  |  | 
COc1ccc(-c2oc3c(OC)c(OC)c(OC)c(O)c3c(=O)c2Cl)cc1N |  | 86 | 4.5 | 0.14 | inhibition [9]: 15%
COc1cc(O)c2c(=O)cc(-c3ccc(OC)c(N)c3)oc2c1 | inactive | 30 |  |  | 
